# Test results from ChEMBL document CHEMBL1154968, “Tellimagrandin I, HCV invasion inhibitor from Rosae Rugosae Flos” (Bioorg Med Chem Lett, 2010).
# Tests used:
# Hepatitis C virus [1] = assay: Antiviral activity against G envelope protein expressing HCV infected in HepG2 cells assessed as inhibition of viral invasion at 1 uM after 24 hrs by SEAP reporter gene assay; format: functional, Hepacivirus hominis; details: HepG2, 24 h
# Procedure, shortened: (§1)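 HepG2 cells seeded at 9.0 × 10⁴ cells/mL in DMEM with 10% FBS were grown 24 h at 37 °C under 5% CO₂. Samples in DMSO were diluted in medium (final DMSO 1.0%) and added 1 h before inoculation. After a further 24 h, supernatant SEAP activity was read by fluorescence.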
# Hepatitis C virus [2] = assay: Antiviral activity against G envelope protein expressing HCV infected in HepG2 cells assessed as inhibition of viral invasion at 10 uM after 24 hrs by SEAP reporter gene assay; format: functional, Hepacivirus hominis; details: HepG2, 24 h; procedure, shortened: as §1
# Hepatitis C virus [3] = assay: Antiviral activity against E1 and E2 envelope protein expressing HCV infected in HepG2 cells assessed as inhibition of viral invasion at 1 uM after 24 hrs by SEAP reporter gene assay; format: functional, Hepacivirus hominis; details: HepG2, 24 h; procedure, shortened: as §1
# Hepatitis C virus [4] = assay: Antiviral activity against E1 and E2 envelope protein expressing HCV infected in HepG2 cells assessed as inhibition of viral invasion at 10 uM after 24 hrs by SEAP reporter gene assay; format: functional, Hepacivirus hominis; details: HepG2, 24 h; procedure, shortened: as §1
# Hepatitis C virus [5] = assay: Antiviral activity against E1 and E2 envelope protein expressing HCV infected in HepG2 cells assessed as inhibition of viral invasion at 3 uM after 24 hrs by SEAP reporter gene assay; format: functional, Hepacivirus hominis; details: HepG2, 24 h; procedure, shortened: as §1
# Hepatitis C virus [6] = assay: Antiviral activity against G envelope protein expressing HCV infected in HepG2 cells assessed as inhibition of viral invasion at 3 uM after 24 hrs by SEAP reporter gene assay; format: functional, Hepacivirus hominis; details: HepG2, 24 h; procedure, shortened: as §1
# [7] = Growth inhibition of human HepG2 cells at 10 uM; format: cell-based; details: read-out: GI
Compound,inhibition at 1 µM (Hepatitis C virus [1]),inhibition at 10 µM (Hepatitis C virus [2]),inhibition at 1 µM (Hepatitis C virus [3]),inhibition at 10 µM (Hepatitis C virus [4]),inhibition at 3 µM (Hepatitis C virus [5]),inhibition at 3 µM (Hepatitis C virus [6]),inhibition at 10 µM [7]
O=C(OC[C@H]1OC(O)[C@H](OC(=O)c2cc(O)c(O)c(O)c2)[C@@H](OC(=O)c2cc(O)c(O)c(O)c2)[C@@H]1OC(=O)c1cc(O)c(O)c(O)c1)c1cc(O)c(O)c(O)c1 (stereo not given in full),16%,51.2%,9.1%,43.7%,20.8%,40.7%,–
O=C(OC[C@H]1O[C@@H](OC(=O)c2cc(O)c(O)c(O)c2)[C@H](OC(=O)c2cc(O)c(O)c(O)c2)[C@@H](OC(=O)c2cc(O)c(O)c(O)c2)[C@@H]1OC(=O)c1cc(O)c(O)c(O)c1)c1cc(O)c(O)c(O)c1 [PENTAGALLOYL GLUCOSE],5%,40.7%,4.2%,72.3%,28.9%,22.8%,–
O=C(O[C@H]1[C@@H]2OC(=O)c3cc(O)c(O)c(O)c3-c3c(cc(O)c(O)c3O)C(=O)OC[C@H]2OC(O)[C@@H]1OC(=O)c1cc(O)c(O)c(O)c1)c1cc(O)c(O)c(O)c1 (stereo not given in full) [Tellimagrandin I],–,–,–,–,–,–,15.6%
O=C1OC[C@H]2OC(O)[C@@H]3OC(=O)c4cc(O)c(O)c(O)c4-c4c(cc(O)c(O)c4O)C(=O)O[C@H]3[C@@H]2OC(=O)c2cc(O)c(O)c(O)c2-c2c1cc(O)c(O)c2O (stereo not given in full) [PEDUNCULAGIN],9.4%,30.9%,14.6%,81.1%,58.8%,14.8%,–
O=C(O[C@@H]1O[C@@H]2COC(=O)c3cc(O)c(O)c(O)c3-c3c(cc(O)c(O)c3O)C(=O)O[C@H]2[C@H](OC(=O)c2cc(O)c(O)c(O)c2)[C@H]1OC(=O)c1cc(O)c(O)c(O)c1)c1cc(O)c(O)c(O)c1 [EUGENIIN],17.2%,35.7%,18.4%,92.8%,51.3%,21.2%,–
